The subject of assay [1] is MCF7. The assay is described as follows: Induction of lysosomal destabilization in human MCF7 cells assessed as reduction in stability at 10 uM after 1 to 5 hrs by FACS. It counts as functional. More on the design: scale not given: the % may be the effect or the level left. The method, boiled down:
(§1)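 MCF7 cells seeded at 5 × 10^5 per well overnight, then moved to fresh 2% FBS medium with compound in DMSO or DMSO alone at 37°C for 1 and 5 h. 200nM LysoTracker Red was added for 30 min, and cells were trypsinized, washed and analysed by FACS (564–606nm, ≥10,000 events). A fall in fluorescence indicates a rise in lysosomal pH. Triplicates, reported as % control.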
On the technique in general: Flow cytometry measures light scatter and fluorescence of single cells or particles in a stream.

The subject of assay [2] is MCF7. The assay is described as follows: Cytotoxicity against human MCF7 cells after 48 hrs by MTT assay. It counts as functional, cell-based. The note with it: for IC50: MCF7, 48 h. In a few lines: (§2)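 MCF7 cells (RPMI 1640, 10% FBS) seeded at 5 × 10^3 per well and left overnight to attach. Compounds in DMSO (<0.1%) added at 0.78–100 μM for 48 h (or 72 h), then MTT read-out. Viability is Ad/Ac × 100 against untreated controls, with 5 replicates per dose and two independent experiments. IC50 is the concentration giving 50% growth inhibition.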
On the technique in general: Tetrazolium dyes change colour on reduction, which living cells bring about.

The target of assay [3] is T1, Acid ceramidase (Homo sapiens) (UniProt Q13510).
T1 sequence (whole entry): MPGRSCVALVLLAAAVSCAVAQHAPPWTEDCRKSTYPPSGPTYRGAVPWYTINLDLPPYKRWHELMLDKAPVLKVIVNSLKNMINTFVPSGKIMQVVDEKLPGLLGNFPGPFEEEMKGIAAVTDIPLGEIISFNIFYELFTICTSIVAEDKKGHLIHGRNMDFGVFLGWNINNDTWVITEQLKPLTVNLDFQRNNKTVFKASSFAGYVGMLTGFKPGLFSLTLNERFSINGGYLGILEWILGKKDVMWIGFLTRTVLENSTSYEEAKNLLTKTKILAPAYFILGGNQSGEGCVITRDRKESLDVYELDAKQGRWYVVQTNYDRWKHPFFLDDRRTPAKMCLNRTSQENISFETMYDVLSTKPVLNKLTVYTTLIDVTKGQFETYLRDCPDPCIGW
The assay is described as follows: Inhibition of acid ceramidase in human MCF7 cells at 10 uM after 2 hrs by scintillation counting. It counts as cell-based. The method, boiled down: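 MCF7 cells were treated with 10μM compound for 2 h, scraped and lysed in acidic buffer. Acid ceramidase activity in the lysate was assayed with [3H]C16-ceramide at pH about 4.2, 37°C for 1 h, counting released [3H]palmitic acid. Duplicates, reported as % control.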

Assay [4] has as its system MCF7. The assay is described as follows: Decrease in endogenous sphingosine level in human MCF7 cells at 10 uM after 2 hrs by LC/MS analysis relative to control. It counts as functional. More on the design: scale not given: the % may be the effect or the level left. In a few lines:
(§3)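 MCF7 cells treated with 10μM compound for 2 h. Endogenous ceramide species and sphingosine were measured in a Bligh & Dyer lipid extract and normalized to phospholipid phosphate (pmol/nmol Pi). Results are given as % of control, each dose in duplicate.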

Assay [5] deals with MCF7. The assay is described as follows: Increase in endogenous C16-ceramide level in human MCF7 cells at 10 uM after 2 hrs by LC/MS analysis relative to control. It is filed as functional. In a few lines:
as §3

Assay [6] has as its system MCF7. The assay is described as follows: Increase in endogenous C14-ceramide level in human MCF7 cells at 10 uM after 2 hrs by LC/MS analysis relative to control. It is filed as functional. The method, boiled down: as §3
In assay [7] the test system is MCF7. The assay is described as follows: Induction of apoptosis in human MCF7 cells at 5 uM after 24 hrs. It is filed as functional, cell-based. Particulars: MCF7, 24 h.
For assay [8], the system named is MCF7. The assay is described as follows: Increase in endogenous C18-ceramide level in human MCF7 cells at 10 uM after 2 hrs by LC/MS analysis relative to control. It counts as functional. The method, boiled down:
as §3

In assay [9] the target is T1, Acid ceramidase (Homo sapiens). The assay is described as follows: Inhibition of acid ceramidase in human MCF7 cell lysate at 50 uM by scintillation counting. It is filed as cell-free. The method, boiled down: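 MCF7 lysate prepared in pH 4.5 acetate buffer (5mM MgCl2, 1mM EDTA, 0.5% Triton X-100) served as the enzyme source. Substrate was [3H]C16-ceramide in Triton/cholate, dried down with compound from ethanol stock. The reaction was run at final pH about 4.2 and 37°C for 1 h, then stopped with Dole's reagent. Released [3H]palmitic acid was counted by scintillation. Duplicates, reported as % control.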

The subject of assay [10] is MCF7. The assay is described as follows: Increase in endogenous total ceramide level in human MCF7 cells at 10 uM after 2 hrs by LC/MS analysis relative to control. It is filed as functional. The method, boiled down: as §3
Assay [11] relates to MCF7. The assay is described as follows: Increase in endogenous C24-ceramide level in human MCF7 cells at 10 uM after 2 hrs by LC/MS analysis relative to control. It counts as functional. The method, boiled down: as §3
The subject of assay [12] is MCF7. The assay is described as follows: Increase in endogenous sphingosine level in human MCF7 cells at 10 uM after 2 hrs by LC/MS analysis relative to control. It is filed as functional. In a few lines: as §3
The test system of assay [13] is MCF7. The assay is described as follows: Increase in endogenous C24:1-ceramide level in human MCF7 cells at 10 uM after 2 hrs by LC/MS analysis relative to control. It is filed as functional. The method, boiled down: as §3
Assay [14] relates to MCF7. The assay is described as follows: Cytotoxicity against human MCF7 cells after 72 hrs by MTT assay. It counts as functional, cell-based. Particulars: MCF7, 72 h. In a few lines:
as §2

In assay [15] the test system is MCF7. The assay is described as follows: Induction of lysosomal destabilization in human MCF7 cells assessed as reduction in stability at 10 uM after 1 hr by FACS. It counts as functional. More on the design: scale not given: the % may be the effect or the level left. In a few lines: as §1
Assay [16] has as its system MCF7. The assay is described as follows: Induction of apoptosis in human MCF7 cells assessed as increase in caspase 3/7 activity at 10 uM after 24 hrs. It is filed as functional. The method, boiled down: (§4)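 MCF7 cells seeded at 5 × 10^3 per well overnight, then given vehicle or compound at the indicated concentrations. After 8 h and 24 h, caspase 3/7 activity was measured with the Apo-ONE homogeneous kit (fluorescence, ex 485/em 520 nm). Data are mean ±SD.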

Assay [17] relates to MCF7. The assay is described as follows: Induction of apoptosis in human MCF7 cells assessed as increase in caspase 3/7 activity after 24 hrs. It is filed as functional, cell-based. The method, boiled down:
as §4

The test system of assay [18] is MCF7. The assay is described as follows: Induction of lysosomal destabilization in human MCF7 cells assessed as reduction in stability at 10 uM after 5 hrs by FACS. It counts as functional, cell-based. The method, boiled down: as §1

Activity calls are given as the source filed them. No cut-off for these calls is given here.

Consider `CCCCCCCCCCCCCCN[C@H](CO)[C@H](O)c1ccc([N+](=O)[O-])cc1.Cl`, for which the Activity in the assay on MCF7 [1] is 90%; with MCF7 [2], “Dose-dependent effect”; with MCF7 [4], 30%; in the assay on MCF7 [5], 200%; with MCF7 [6] it was 220%; with MCF7 [8], 160%. Further, the IC50 in the assay on MCF7 [2] was determined as 4.29 µM; in the assay on MCF7 [7] it was 5 µM. Also, the inhibition in assay [3] amounted to 35%.
Turning to `CCCCCCCCNCCCCCC(=O)N[C@H](CO)[C@H](O)c1ccc([N+](=O)[O-])cc1`, the Activity entry is “Dose-dependent effect” in the assay with MCF7 [2]; 50% in the assay on MCF7 [4]; 98% with MCF7 [10]; 120% in the assay on MCF7 [5]; 200% with MCF7 [6]. This molecule also returned an IC50 in the assay with MCF7 [2] of 12.1 µM. For the same molecule, the inhibition in [9] came to 5%.
For the molecule `CCCCCCCCCCCCCC(=O)N[C@H](CO)[C@H](O)c1ccc([N+](=O)[O-])cc1`, the Activity with MCF7 [11] was 135%; in the assay on MCF7 [12], 140%; in the assay on MCF7 [2], “Dose-dependent effect”; with MCF7 [5], 135%; in the assay on MCF7 [6], 135%; in the assay with MCF7 [13], 135%. In the assay on MCF7 [8], the Activity was 135%. For the same molecule, the outcome (in the assay with MCF7 [1]; in assay [3]) was inactive. The IC50 with MCF7 [2] turned out to be 19.6 µM. Also, the inhibition in [9] came to 90%.
With `O=C(CCCCCCCCCCCn1ccnc1)N[C@H](CO)[C@H](O)c1ccc([N+](=O)[O-])cc1`, the Activity entry was “Dose-dependent effect” in the assay with MCF7 [2]; 50% in the assay with MCF7 [4]; 98% in the assay with MCF7 [10]; 120% in the assay with MCF7 [5]; 200% with MCF7 [6]. It took 14.8 µM to reach half-maximal inhibition with MCF7 [2] (IC50).
Take `NCCCCCCCCCCCC(=O)N[C@H](CO)[C@H](O)c1ccc([N+](=O)[O-])cc1`: the Activity entry with MCF7 [2] was “Dose-dependent effect”; with MCF7 [4] it was 50%; in the assay with MCF7 [10] it was 98%; in the assay with MCF7 [5], 120%; with MCF7 [6], 200%. Besides, the IC50 with MCF7 [2] amounted to 6.43 µM.
In the case of `O=C(CCCCCCCCCCCN1CCOCC1)N[C@H](CO)[C@H](O)c1ccc([N+](=O)[O-])cc1`, the Activity result with MCF7 [2] was “Dose-dependent effect”; in the assay with MCF7 [4] it was 50%; in the assay on MCF7 [10], 98%; in the assay with MCF7 [5] it was 120%; with MCF7 [6] it was 200%. This molecule registered an IC50 in the assay with MCF7 [2] of 49.9 µM. In assay [9], this molecule registered an inhibition of 5%.
On to `CN(C)CCCCCCCCCCCC(=O)N[C@H](CO)[C@H](O)c1ccc([N+](=O)[O-])cc1`, for which the figures for the IC50 in the assay with MCF7 [14] and in the assay with MCF7 [2] were 7.2 µM and 10.2 µM, respectively. The Activity is 10% in the assay with MCF7 [15]; 175% in the assay on MCF7 [16]; “Dose-dependent effect” in the assay on MCF7 [2]; 50% in the assay on MCF7 [4]; “Dose-dependent effect” in the assay with MCF7 [17]; 143% in the assay on MCF7 [5]. In the assay on MCF7 [6], this molecule had an Activity of 300%. Also, the results for the inhibition in assay [9] and in assay [3] were 55% and 65%, respectively. Further, the result in the assay on MCF7 [18] was inactive.
As to `CNCCCCCCCCCCCC(=O)N[C@H](CO)[C@H](O)c1ccc([N+](=O)[O-])cc1`, the Activity result is “Dose-dependent effect” in the assay with MCF7 [2]; 50% in the assay with MCF7 [4]; 98% in the assay on MCF7 [10]; 120% in the assay on MCF7 [5]; 200% in the assay with MCF7 [6]. Further, the IC50 in the assay with MCF7 [2] amounted to 15.5 µM.

The term IC50 denotes the concentration needed to halve the response being measured. For orientation: inhibition means the share of the control response that was lost under treatment.

These data come from ChEMBL document CHEMBL1152760, “Synthesis and bioevaluation of omega-N-amino analogs of B13” (Bioorg Med Chem, 2009).
